Assay results from ChEMBL document CHEMBL4765483 (J Med Chem, 2021).
Calls of active or inactive are those of the source. The calls are words filed in the database; no cut-off is given here.

Legend:
Adenosine receptor A2b [1] = target: T1, Adenosine receptor A2b (Homo sapiens, UniProt P29275); experiment: Antagonist activity at human A2B receptor
T1 sequence (P29275 whole entry): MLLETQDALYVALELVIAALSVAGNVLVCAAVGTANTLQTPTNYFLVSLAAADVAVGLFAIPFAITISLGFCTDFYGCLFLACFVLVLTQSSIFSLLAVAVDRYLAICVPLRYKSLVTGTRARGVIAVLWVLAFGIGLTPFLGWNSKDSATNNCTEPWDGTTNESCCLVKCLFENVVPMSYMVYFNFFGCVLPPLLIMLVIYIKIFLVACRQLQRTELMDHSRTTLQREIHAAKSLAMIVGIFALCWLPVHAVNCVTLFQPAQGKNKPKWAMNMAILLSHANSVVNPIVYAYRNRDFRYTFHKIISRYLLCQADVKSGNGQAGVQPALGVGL

DU-145 [2] = experiment: Antimigratory activity in human DU-145 cells assessed as reduction in cell migration at Ki level incubated for 72 hrs by crystal violet staining based confocal microscopy; type: functional
Outline: (§1)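 Transwell migration, 8.0 μm pore polycarbonate membrane; 10⁵ cells seeded in serum-free medium in upper chamber, complete medium with 10% FBS below. Cells kept in RPMI 1640, 10% FBS. Migration scored after 72 h without or with treatment; migrated cells fixed in 4% paraformaldehyde, crystal violet stained, counted in five random fields; at least three chambers from three experiments.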

LNCaP [3] = experiment: Antimigratory activity in human LNCaP cells assessed as reduction in cell migration at Ki level incubated for 72 hrs by crystal violet staining based confocal microscopy; type: functional; outline: as §1
PC-3 [4] = experiment: Antimetastatic activity in human PC-3 cells assessed as induction of actin skeleton reorganization at Ki level incubated for 72 hrs by confocal laser scanning microscopy; type: functional, cell-based
PC-3 [5] = experiment: Antimigratory activity in human PC-3 cells assessed as reduction in cell migration at Ki level incubated for 72 hrs by crystal violet staining based confocal microscopy; type: functional; outline: as §1
PC-3 [6] = experiment: Antimetastatic activity in human PC-3 cells assessed as effect on cell shape at Ki level incubated for 72 hrs by confocal laser scanning microscopy; type: functional, cell-based
PC-3 [7] = experiment: Toxicity in human PC-3 cells assessed as effect on cell growth at 10 to 100 uM by MTT assay; type: cell-based; details: pc-3, 100 µM, dose 10-100 µM
Outline: (§2)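 Prostate cancer cells cultured in RPMI 1640 with 10% FBS, penicillin and streptomycin at 37 °C, 5% CO2; tested at 10 and 100 μM by MTT assay with cisplatin as control.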

LNCaP [8] = experiment: Toxicity in human LNCaP cells assessed as effect on cell growth at 10 to 100 uM by MTT assay; type: cell-based; details: dose 10-100 µM; outline: as §2
DU-145 [9] = experiment: Toxicity in human DU-145 cells assessed as effect on cell growth at 10 to 100 uM by MTT assay; type: cell-based; details: du-145, 100 µM, dose 10-100 µM; outline: as §2
CYP3A4 [10] = target: T2, CYP3A4 (Homo sapiens, UniProt P08684); experiment: Inhibition of CYP3A4 (unknown origin) expressed in insect cell microsomes at 1 uM in presence of BFC substrate by fluorescence based assay relative to control; type: ADME, Microsome; details: recombinant CYP3A4 expressed in insect cell microsomes, probe BFC
T2 sequence (P08684 whole entry, canonical isoform): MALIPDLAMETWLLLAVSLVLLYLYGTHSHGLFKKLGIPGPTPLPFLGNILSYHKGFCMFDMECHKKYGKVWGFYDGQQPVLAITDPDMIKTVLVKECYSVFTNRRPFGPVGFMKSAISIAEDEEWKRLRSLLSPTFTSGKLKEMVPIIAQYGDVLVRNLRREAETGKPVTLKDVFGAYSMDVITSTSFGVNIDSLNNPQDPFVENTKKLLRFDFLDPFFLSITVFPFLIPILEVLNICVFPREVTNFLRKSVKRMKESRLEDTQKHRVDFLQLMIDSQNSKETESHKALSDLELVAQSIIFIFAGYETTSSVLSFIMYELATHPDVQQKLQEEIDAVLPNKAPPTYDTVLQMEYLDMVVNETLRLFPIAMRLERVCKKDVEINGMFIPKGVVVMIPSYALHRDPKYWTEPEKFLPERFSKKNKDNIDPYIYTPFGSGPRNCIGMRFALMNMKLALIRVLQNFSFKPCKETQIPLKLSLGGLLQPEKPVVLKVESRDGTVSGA
Outline: (§3)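 cDNA-expressed P450 in insect cell microsomes; cofactor mix of KH2PO4 buffer, 1.3 mM NADP, 3.3 mM MgCl2, 3.3 mM glucose-6-phosphate, 0.4 U/mL G6PDH. Preincubated 5 min at 37 °C, started with prewarmed enzyme/substrate mix, stopped at an isoform-specific time. Fluorescence read; percentage inhibition at 1 and 10 μM; mean of n = 3.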

CYP3A4 [11] = target: T2, CYP3A4; experiment: Inhibition of CYP3A4 (unknown origin) expressed in insect cell microsomes at 1 uM in presence of DBF substrate by fluorescence based assay relative to control; type: ADME, Microsome; details: recombinant CYP3A4 expressed in insect cell microsomes, probe DBF; outline: as §3
CYP3A4 [12] = target: T2, CYP3A4; experiment: Inhibition of CYP3A4 (unknown origin) expressed in insect cell microsomes at 10 uM in presence of DBF substrate by fluorescence based assay relative to control; type: ADME, Microsome; details: recombinant CYP3A4 expressed in insect cell microsomes, probe DBF; outline: as §3
CYP2D6 [13] = target: T3, CYP2D6 (Homo sapiens, UniProt P10635); experiment: Inhibition of CYP2D6 (unknown origin) expressed in insect cell microsomes at 10 uM by fluorescence based assay relative to control; type: ADME, Microsome; details: recombinant CYP2D6 expressed in insect cell microsomes; outline: as §3
T3 sequence (P10635 whole entry): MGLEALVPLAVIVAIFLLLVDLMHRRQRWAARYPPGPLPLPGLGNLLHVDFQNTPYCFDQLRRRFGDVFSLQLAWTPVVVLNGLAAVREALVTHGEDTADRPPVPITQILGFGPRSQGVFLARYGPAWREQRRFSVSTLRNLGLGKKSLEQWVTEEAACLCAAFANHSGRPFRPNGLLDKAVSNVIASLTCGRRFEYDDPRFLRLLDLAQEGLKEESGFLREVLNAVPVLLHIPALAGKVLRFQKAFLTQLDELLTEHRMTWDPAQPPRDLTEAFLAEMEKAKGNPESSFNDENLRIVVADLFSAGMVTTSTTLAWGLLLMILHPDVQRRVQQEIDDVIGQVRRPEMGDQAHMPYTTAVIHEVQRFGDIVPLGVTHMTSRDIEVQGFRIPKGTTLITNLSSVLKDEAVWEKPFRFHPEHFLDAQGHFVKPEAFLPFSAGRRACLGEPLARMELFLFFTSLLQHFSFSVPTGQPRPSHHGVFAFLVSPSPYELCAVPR

CYP3A4 [14] = target: T2, CYP3A4; experiment: Inhibition of CYP3A4 (unknown origin) expressed in insect cell microsomes at 10 uM in presence of BFC substrate by fluorescence based assay relative to control; type: ADME, Microsome; details: recombinant CYP3A4 expressed in insect cell microsomes, probe BFC; outline: as §3
CYP2D6 [15] = target: T3, CYP2D6; experiment: Inhibition of CYP2D6 (unknown origin) expressed in insect cell microsomes at 1 uM by fluorescence based assay relative to control; type: ADME, Microsome; details: recombinant CYP2D6 expressed in insect cell microsomes; outline: as §3
[16] = Stability in human liver microsomes in NADP incubated up to 60 mins by UPLC-MS/MS analysis; type: ADME, Microsome; details: read-out: Stabilty
Outline: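 Human microsomes at 37 °C in 50 mM phosphate buffer pH 7.4 with 3 mM MgCl2, 1 mM NADP, 10 mM glucose-6-phosphate, 1 U/mL G6PDH. Samples at 0, 10, 20, 40, 60 min quenched into cold acetonitrile with 0.5% formic acid, centrifuged; supernatant analysed by UPLC–MS/MS on C18 column.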

[17] = target: T4, Adenosine receptor A3 (Homo sapiens) (UniProt P0DMS8); experiment: Displacement of [3H]NECA from adenosine A3 receptor expressed in human HeLa cell membranes at 1 uM incubated for 180 mins by scintillation counting method; details: Cell membrane
T4 sequence (whole entry): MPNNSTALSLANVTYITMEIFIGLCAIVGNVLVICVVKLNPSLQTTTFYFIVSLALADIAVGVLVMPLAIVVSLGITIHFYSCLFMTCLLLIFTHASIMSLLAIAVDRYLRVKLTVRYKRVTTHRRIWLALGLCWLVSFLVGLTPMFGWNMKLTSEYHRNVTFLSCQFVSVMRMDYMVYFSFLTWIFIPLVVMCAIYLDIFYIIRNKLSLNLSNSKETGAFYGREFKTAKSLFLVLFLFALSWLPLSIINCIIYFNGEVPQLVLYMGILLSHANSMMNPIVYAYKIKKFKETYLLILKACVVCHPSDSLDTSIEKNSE
Outline: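 hA3AR in HeLa membranes (3 pmol/mg protein) with 10 nM [3H]NECA (KD 8.7 nM); nonspecific binding with 100 μM R-PIA; incubated 180 min at 25 °C, washed, filtered, radioactivity counted.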

[18] = target: Adenosine receptor A2a (Homo sapiens) (UniProt P29274); experiment: Displacement of [3H]ZM2421385 from adenosine A2A receptor expressed in human HeLa cell membranes at 1 uM incubated for 30 mins by scintillation counting method; details: Cell membrane
Adenosine receptor A2a (Homo sapiens), sequence (P29274 whole entry): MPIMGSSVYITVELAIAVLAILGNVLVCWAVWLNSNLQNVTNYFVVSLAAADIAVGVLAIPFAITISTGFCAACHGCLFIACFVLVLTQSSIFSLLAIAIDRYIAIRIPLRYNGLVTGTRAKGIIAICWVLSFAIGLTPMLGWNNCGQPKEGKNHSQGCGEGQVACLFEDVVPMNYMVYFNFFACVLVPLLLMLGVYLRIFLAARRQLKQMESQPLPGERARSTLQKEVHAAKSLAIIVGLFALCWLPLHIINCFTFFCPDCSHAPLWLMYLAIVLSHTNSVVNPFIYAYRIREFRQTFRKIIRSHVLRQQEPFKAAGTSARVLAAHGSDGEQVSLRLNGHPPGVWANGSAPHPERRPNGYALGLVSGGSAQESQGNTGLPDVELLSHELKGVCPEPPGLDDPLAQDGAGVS

[19] = target: T5, Adenosine receptor A1 (Homo sapiens) (UniProt P30542); experiment: Displacement of [3H]DPCPX from human adenosine A1 receptor expressed in CHO cell membranes at 1 uM incubated for 60 mins by scintillation counting method; details: Cell membrane
T5 sequence (whole entry): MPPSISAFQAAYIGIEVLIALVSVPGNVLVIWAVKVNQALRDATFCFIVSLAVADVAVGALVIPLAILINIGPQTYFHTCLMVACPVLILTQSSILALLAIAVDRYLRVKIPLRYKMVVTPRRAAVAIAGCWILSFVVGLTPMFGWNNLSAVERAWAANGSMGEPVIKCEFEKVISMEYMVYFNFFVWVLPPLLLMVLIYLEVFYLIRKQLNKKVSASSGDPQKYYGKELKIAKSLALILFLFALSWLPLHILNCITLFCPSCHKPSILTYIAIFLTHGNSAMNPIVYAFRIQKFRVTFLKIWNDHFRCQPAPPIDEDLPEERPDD

Adenosine receptor A2b [20] = target: T1, Adenosine receptor A2b; experiment: Displacement of [3H]DPCPX from human adenosine A2B receptor expressed in HEK293 cell membranes incubated for 30 mins by scintillation counting method; parameters: species or system Cell membrane
Adenosine receptor A1 = target: T6, Adenosine receptor A1 (Homo sapiens, UniProt P30542); experiment: Displacement of [3H]DPCPX from human adenosine A1 receptor expressed in CHO cell membranes incubated for 60 mins by scintillation counting method; parameters: species or system Cell membrane
T6 sequence (P30542 whole entry): T5 sequence (whole entry)

[21] = target: T7, Adenosine receptor A2b (Homo sapiens) (UniProt P29275); experiment: Displacement of [3H]DPCPX from human adenosine A2B receptor expressed in HEK293 cell membranes at 1 uM incubated for 30 mins by scintillation counting method; details: Cell membrane, filed as antagonist
T7 sequence (whole entry): T1 sequence (P29275 whole entry)

inhibition [17] [%]	inhibition [18] [%]	inhibition [19] [%]	Ki (Adenosine receptor A2b [20]) [nM]	Compound	also measured
1				CC1=C(C(=O)OC(C)C)C(c2ccco2)NC(=S)N1 (racemic)	Activity (PC-3 [7]): Non-Toxic; Activity (DU-145 [2]): Active; Activity (LNCaP [8]): Non-Toxic; Activity (LNCaP [3]): Active; Activity (PC-3 [4]): Active; Activity (DU-145 [9]): Non-Toxic; Activity (PC-3 [5]): 50%; inhibition at 1 µM (CYP3A4 [10]): 1%; inhibition at 1 µM (CYP3A4 [11]): 3%; inhibition at 10 µM (CYP3A4 [12]): 1%; Activity (PC-3 [6]): Active; inhibition at 10 µM (CYP2D6 [13]): 12%; inhibition at 10 µM (CYP3A4 [14]): 13%; inhibition at 1 µM (CYP2D6 [15]): 15%; remaining at 1 h [16]: 77%
5	1	5	659	CC1=C(C(=O)OC2CCCC2)C(c2ccsc2)NC(=O)N1 (racemic)	
2	26	24	1090	CC1=C(C(=O)OC2CCC2)C(c2cccs2)NC(=O)N1 (racemic)	
3	41	40	405	CC1=C(C(=O)OC2CCC2)C(c2ccsc2)NC(=O)N1 (racemic)	
3	46	39	724	CC1=C(C(=O)OCC2CC2)C(c2ccsc2)NC(=O)N1 (racemic)	
3	43	29	426	CC1=C(C(=O)OCC2CC2)C(c2ccoc2)NC(=O)N1 (racemic)	
16	31		326	CC1=C(C(=O)OCC(C)C)C(c2ccoc2)NC(=O)N1 (racemic)	Ki (Adenosine receptor A1): 3090 nM

Further lines, the compound ahead of its results:

Compound	inhibition [17] [%]	inhibition [18] [%]	inhibition [19] [%]	Ki (Adenosine receptor A2b [20]) [nM]	also measured
CCCn1c(=O)[nH]c2nc(-c3cnn(Cc4cccc(C(F)(F)F)c4)c3)[nH]c2c1=O					Ki (Adenosine receptor A2b [1]): 6 nM
CCCn1c(=O)[nH]c2nc(-c3ccc(S(=O)(=O)N4CCN(c5ccc(Cl)cc5)CC4)cc3)[nH]c2c1=O					Activity (DU-145 [2]): Active; Activity (LNCaP [3]): Active; Activity (PC-3 [4]): Active; Activity (PC-3 [5]): Active; Activity (PC-3 [6]): Active
CCOC(=O)C1=C(C)NC(=O)NC1c1ccsc1 (racemic)					Activity (PC-3 [7]): Non-Toxic; Activity (DU-145 [2]): Active; Activity (LNCaP [8]): Non-Toxic; Activity (LNCaP [3]): Active; Activity (PC-3 [4]): Active; Activity (DU-145 [9]): Non-Toxic; Activity (PC-3 [5]): 35%; inhibition at 1 µM (CYP3A4 [10]): 15%; inhibition at 1 µM (CYP3A4 [11]): 4%; inhibition at 10 µM (CYP3A4 [12]): 12%; Activity (PC-3 [6]): Active; inhibition at 10 µM (CYP2D6 [13]): 22%; inhibition at 10 µM (CYP3A4 [14]): 44%; inhibition at 1 µM (CYP2D6 [15]): 15%; remaining at 1 h [16]: 65%
CC1=C(C(=O)OCC2CCC2)C(c2ccsc2)NC(=O)N1 (racemic)	2	32	48	1040	
CC1=C(C(=O)OCC2CCC2)C(c2ccoc2)NC(=O)N1 (racemic)	2	25	46	739	
CC1=C(C(=O)OCC2CC2)C(c2cccs2)NC(=O)N1 (racemic)	1	27	23	1570	
CC1=C(C(=O)OCc2ccccc2)C(c2ccco2)NC(=O)N1C (racemic)	11	37			Ki (Adenosine receptor A1): 1740 nM; inhibition [21]: 41%
CC1=C(C(=O)OCC2CCC2)C(c2cccs2)NC(=O)N1 (racemic)	1	22	39	2840	
